Test: Toxicity liver stage against HepG2, at 10uM
Type: cell-based
Design: test concentration 10 uM, cell line HepG2-A16-CD81EGFP
Details: human, HepG2-A16-CD81EGFP cells; read-out: INHIBITION
How it was run: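 Uninfected HepG2-A16-CD81EGFP cells, 3 × 10^3 per well, 1536-well, plated on prespotted compound at 10 μM final, parasite-free screening media added to match infected plates; puromycin 10 μM positive, DMSO 0.5% negative; run in parallel with 48 h PbLuc assay at 37 °C, 5% CO2; viability by CellTiter-Glo luminescence, normalized to controls.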

Row | SMILES | cytotoxicity at 10 µM [%]
1 | CCC1(CC)Cc2ccccc2-c2nc(NCCO)[nH]c(=O)c21 | -7.17
2 | CCN1CCN(Cc2coc(-c3cccc(F)c3)n2)CC1 | -7.75
3 | CC(C)(C)CN1CCOC[C@H]1c1nc(-c2cccc(F)c2)c[nH]1 | -3.79
4 | Cn1nc(-c2ccc(Cl)cc2)c(Br)c1C(=O)O | -46.8
5 | CC(=O)Nc1ccc(OCc2noc(C(=O)N3CCCCCC3)n2)cc1 | -23
6 | Cc1ccc(NC(=O)Cn2ncc(SCC(N)=O)c(Cl)c2=O)c(F)c1 | -7.21
7 | O=C(Nc1nc2c(s1)CN(S(=O)(=O)C1CC1)CC2)Nc1ccccc1F | -1.34
8 | O=C(NCCn1ccc(-c2ccncc2)n1)c1ccc2c(c1)OCO2 | 6.03
9 | O=C1[C@H]2CN(c3ncccn3)C[C@H]2CN1CC1CC1 | 4.41
10 | O=C(O)c1nnn(-c2cccc(C(F)(F)F)c2)c1-c1ccncc1 | 4.76
11 | c1ccc(N2CCC(c3ccncc3)CC2)cc1 | 8.45
12 | CN1CCCC(c2cccc(-c3cccc(Cl)c3)n2)C1 (centres undefined) | -9.58
13 | CC(C)(C)n1nnnc1CN(CCc1ccccc1)Cc1ccccc1 | 4.91
14 | Cc1c[nH]nc1C1CCN(C(=O)C2CCCC2)C1 (centres undefined) | 0.631
15 | Cc1cccc(Nc2cccc(C3CCCN(Cc4ncc[nH]4)C3)n2)n1 (centres undefined) | -24.1
16 | Cc1ccc(S(=O)(=O)N2C[C@H]3C[C@H](NC(=O)c4cc[nH]n4)[C@H]3C2)cc1 | 81.4
17 | O=C(Cc1ccc2c(c1)CCCC2)N[C@@H]1CC[C@@H](n2ccnc2)[C@@H]1O | -5.69
18 | CN(CC(=O)NCC(F)(F)F)C(=O)c1ccc(C(=O)OC(C)(C)C)cc1 | 0.68
19 | CCCN1CCN(C(=O)c2cccnc2)CC1 | -48.5
20 | CNC(=O)Cc1ccc(NC(=O)NCc2ncc(C)s2)cc1 | 7.34
21 | CC(Cn1cncn1)NC(=O)NCC(C)(C)c1ccc(F)cc1 (centres undefined) | 13.6
22 | Cc1csc(C2(NC(=O)NCCN3CCOCC3)CCCC2)n1 | -3.55

Row | SMILES | cytotoxicity at 10 µM [%]
23 | CCCc1ncc(C(=O)N2CCOc3ncccc32)s1 | 11.6
24 | Cn1cccc1C(=O)NC1CCN(c2ccc(OC(F)(F)F)cc2)CC1 | 4.87
25 | COCCNc1ccccc1CNC(=O)NCc1ccc(C)s1 | 4.38
26 | CCc1ccc(C2CCCCCN2C(=O)CNC(=O)C2CC2)o1 (centres undefined) | -7.25
27 | Cc1c(NCc2ccccc2C#N)cccc1S(=O)(=O)NC1CC1 | 30.4
28 | O=C(CCn1ccc2ccccc21)N1CCN(Cc2cccnc2)CC1 | 0.951
29 | COc1ccc(CCN(C)CCS(=O)(=O)c2ccc(Cl)cc2)cc1OC | 35.4
30 | CCc1ccc(C2COCCN2C(=O)Nc2ccc(C#N)cc2)o1 (centres undefined) | -0.0554
31 | COc1ccc(-n2cnnc2SCC(=O)NC(C)C)cn1 | 14
32 | Cc1ccc(N2CCCC(NCCS(C)(=O)=O)C2)nn1 (centres undefined) | -5.26
33 | O=C(COc1cccc2c1CCC2=O)NCCc1cccs1 | 0.79
34 | Fc1ccc(CNCCn2cccn2)c(Cl)c1 | -1.26
35 | Cc1nc(C)c(C(=O)NCCOc2ccc(C(F)(F)F)cn2)o1 | 2.42
36 | Cc1ccsc1CNC(=O)Nc1ccn(CCN2CCOCC2)n1 | 8.28
37 | CC(C)CC(Cc1cccc(Br)c1)C(=O)O (centres undefined) | 13.8
38 | Cc1cc(N(C)CCOc2ccccc2F)nc(N)n1 | 20.1
39 | COc1cccc(N2CCC(CNc3cc(C)nc4ncnn34)C2)c1 (centres undefined) | 59.7
40 | CCCN(CCc1ccccn1)C(=O)CCc1cnn(C)c1 | -2.84
41 | CC(=O)N1CCN(C2CCc3ccccc32)CC1 (centres undefined) | -44.7
42 | Cc1ccc(CN(C)C(=O)c2cnsn2)cc1 | -16.4
43 | O=C(CCc1ccco1)NS(=O)(=O)Cc1ccon1 | 9.99
44 | Cc1cc(Br)cnc1NCCN1CCC(N(C)C)CC1 | -10.6

Row | SMILES | cytotoxicity at 10 µM [%]
45 | CCOCC(=O)N1C[C@@H]2COC[C@]2(c2nc(C)no2)C1 | -90.9
46 | COc1cc(N2C[C@@H]3COC[C@@H](Cc4nc(C)no4)[C@@H]3C2)ncn1 | -105
47 | O=C(c1cscn1)N1C[C@H]2CCC[C@@]2(COCc2ccccn2)C1 | -103
48 | CNC(=O)N1CC[C@@H]2CN(Cc3cccc(OC)c3)S(=O)(=O)[C@@H]2CC1 | -108
49 | O=C(c1ccoc1)N1CCc2c(COCC3CC3)cncc2C1 | -76.9
50 | c1cc(CN2CCOCC3(CCNCC3)C2)ccn1 | -71
51 | COCCC(=O)N1CC[C@H]2O[C@@H](C)C[C@H]2C1 | -72.4
52 | O=C(NC1CCC1)C1=NOC2(CCN(Cc3ccc(F)cc3)C2)C1 (centres undefined) | -67.7
53 | CCO[C@@H]1CO[C@@]2(CCCN(S(=O)(=O)c3ccccc3)C2)C1 | -77.2
54 | CSc1ncccc1C(=O)N1CCCC1c1ccc(C(=O)N(C)C)s1 (centres undefined) | 6.45
55 | COc1cc(C(=O)NCc2cc(N3CCOCC3)ncn2)ccn1 | -10.8
56 | Cn1ncc(N2CCC(CNC3CC(c4ccccc4)C3)CC2)cc1=O (centres undefined) | -2.15
57 | Cn1nnnc1SCCNC1CCN(c2ccc3c(c2)OCO3)CC1 | 3.07
58 | CCc1cc(CN2CCCCC2c2ccc(F)cc2)on1 (centres undefined) | -2.45
59 | Cc1cc(CC(C)Nc2ncc(C)c(N(C)C)n2)[nH]n1 (centres undefined) | -7.85
60 | CC(C)N(C)S(=O)(=O)c1ccc2c(c1)CCN(C(=O)c1cscn1)C2 | 8.48
61 | CC(C)c1nc(CN(C)C(=O)c2ccc(CN3CCCCC3)cc2)cs1 | -6.1
62 | CCCN1CCN(S(=O)(=O)c2ccccc2OC)[C@H]2CS(=O)(=O)C[C@H]21 | -3.56
63 | COc1cccc(CC(=O)N2CCc3ncnc(NCCO)c3CC2)c1 | -4.12
64 | C=C(C)COc1cccc(C(=O)N2CCC(O)(c3ccccc3)CC2)c1 | -44.9
65 | CCCn1nc(C)c(CN2CC3(CCOC3)CCC2=O)c1C (centres undefined) | 4.28
66 | CN1CCC(Cc2nc(-c3ccnn3C)n(Cc3ccccc3)n2)CC1 | 44.1

Row | SMILES | cytotoxicity at 10 µM [%]
67 | c1cc(CN2CCC(c3nnc4n3CCCCC4)CC2)c2nonc2c1 | -1.08
68 | CC(C)c1nccn1C(C)C(=O)N1CCN(c2ccccc2Cl)CC1 (centres undefined) | 3.54
69 | CC(C)c1ocnc1C(=O)NC(c1nnc2n1CCNCC2)C(C)C (centres undefined) | -9.72
70 | COc1cccc(CCC2CCCN(Cc3ncc[nH]3)C2)c1 (centres undefined) | 1.13
71 | Cc1cccc(N2CCC(N3CCC4(CN(C)C(=O)O4)C3)CC2)c1C (centres undefined) | -11.8
72 | CNC(=O)C(C)(C)NC(=O)c1cc(COc2ccccc2OC)[nH]n1 | 1.6
73 | CCc1cnc(N)nc1NCCCn1cc(Cl)cn1 | 3.5
74 | CN(Cc1ccccc1Cl)C(C(=O)O)c1ccc(F)c(CO)c1 (centres undefined) | -46.4
75 | COc1ccc(-n2cnnc2CC2CCNCC2)cc1 | -5.53
76 | CCc1csc(CNc2nc3c(s2)c(C)nn3C)n1 | -35.5
77 | CN1CCN([C@H]2CCN(C(=O)c3cc(Cl)cn3C)C[C@H]2CCCO)CC1 | 0.174
78 | O=C(NC1CC1)C1CN(c2nc3ccccc3s2)CCN1 (centres undefined) | -49.4
79 | CCN(C)S(=O)(=O)N[C@H]1CN(c2ccc(F)cn2)C[C@@H]1C(C)C | 10.8
80 | COCCN1CCC(CN(C)c2nc3c(s2)c(C)nn3C)CC1 | 0.992
81 | CCSC(C)C(=O)N1CCC(c2nn(C)c(=O)n2-c2ccccc2)CC1 (centres undefined) | 0.299
82 | COc1ncc(CN(CCN(C)C)Cc2ccc(C)s2)cn1 | -50.3
83 | C1Cc2nc(CCNc3nc(C4CC4)nc4c3CCNCC4)sc2C1 | -10.4
84 | COc1ccc(OCc2cc(C(=O)N3CCN[C@H](C)C3)n[nH]2)c(Cl)c1 | -11.7
85 | Cc1cc(Br)c(O)c(-c2nc(N3CCCCC3)sc2C)c1 | -7.13
86 | CC(=O)N1C[C@@H](c2ccsc2)[C@@H]2CN(Cc3cccc(Cl)c3)CC[C@@H]21 | 13.1
87 | CCOCCCn1c(NC(=O)c2cc(C)on2)nc2ccccc21 | -31.3
88 | Cc1nn(C)c(N(C)C)c1CNCCC(=O)NC1CCCC1 | -3.37

Row | SMILES | cytotoxicity at 10 µM [%]
89 | CCCc1noc(CCCC(=O)N2CCCC2c2cnn(C)c2)n1 (centres undefined) | 6.32
90 | Cc1cn2c(n1)CCC(NC(=O)c1[nH]nc(C)c1Br)C2 (centres undefined) | -17.6
91 | CCN(Cc1nc2c(cnn2C)c(=O)[nH]1)c1cc(C)cc(C)c1 | -5.83
92 | COCCc1noc(CN2CCCC2Cn2nc(C)nc2C)n1 (centres undefined) | -1.39
93 | c1cnnc(N2CCCC2CNc2ncnc3ccccc23)c1 (centres undefined) | 2.33
94 | CC1(C)CC(N(Cc2cccnc2)Cc2cccnc2)CC(C)(C)N1 | 1.3
95 | CN1CCN(C(=O)Cc2ccsc2)Cc2cccnc21 | -1.16
96 | Cn1nc(C2CCCN(Cc3ccccc3)C2)c2nccnc21 (centres undefined) | -9.05
97 | CC(C)C(=O)N1CCC2(CC1)COCCN2Cc1ccc(F)cc1 | -60.9
98 | O=C(NCc1cnc2n1CCN(Cc1ccoc1)C2)c1ccno1 | -93
99 | N#Cc1ccc(N2CCCC3(CCN(c4cncnc4)C3=O)C2)nc1 (centres undefined) | -97.6
100 | COc1ccc(CN2C[C@@H]3CN(Cc4cccnc4)CCO[C@@H]3C2)cc1 | 10.3
101 | CCn1cc2c(n1)CN(Cc1cnn(C)c1)CC2COCC1CC1 (centres undefined) | -80.4
102 | Cn1ncc2c1CN(C(=O)Cc1ccccn1)CC2COCC1CC1 (centres undefined) | -73.6
103 | CN(C)c1nccc(N2CCO[C@H]3CN(Cc4ccsc4)C[C@H]32)n1 | 8.93
104 | Cc1ccc(CN2Cc3nccn3CC(CN(C)C)C2)s1 (centres undefined) | -82.4
105 | CN(C)CCNC(=O)c1cc(-c2cnc(N3CCCC3)nc2)cn1C | 15.7
106 | c1cncc(N2CCCC3(CN(Cc4cccs4)CCO3)C2)c1 (centres undefined) | 11.5
107 | CC(C)COC1CC2(CCN(C(=O)Cc3ccccn3)CC2)C1 | -113
108 | CCC1=NN2C(=N)C(=Cc3cccn3-c3ccc(Br)cc3)C(=O)N=C2S1 | -7.83
109 | O=C(Nc1cccnc1)[C@H]1C[C@H]2CN(Cc3ccc(F)cc3)C[C@@H]1O2 | -82.9

Source: ChEMBL document CHEMBL4513216, “Probing the Open Global Health Chemical Diversity Library for Multistage-Active Starting Points for Next-Generation Antimalarials” (ACS Infect Dis, 2020)
